Experimental data published in ChEMBL document CHEMBL5136969, “A niclosamide-tobramycin hybrid adjuvant potentiates cefiderocol against P. aeruginosa” (2021).
In brackets after ≈: the same amount, converted by molar mass.

Tests used:
Format in all cases: functional
Escherichia coli = assay: Antibacterial activity against Escherichia coli ATCC 25922 assessed as reduction in bacterial growth after 18 hrs by microbroth dilution method
Method in brief: (§1)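 CLSI microbroth dilution in MHB. Overnight cultures were adjusted to 0.5 McFarland in saline, diluted 1:50, and inoculated at about 5 × 10^5 CFU/mL. Agents were 2-fold serially diluted and incubated 18 h at 37 °C. MIC is the lowest concentration without visible turbidity, confirmed by absorbance at 590 nm. Medium with and without cells served as controls.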

Pseudomonas aeruginosa = assay: Antibacterial activity against Pseudomonas aeruginosa PAO1 assessed as reduction in bacterial growth after 18 hrs by microbroth dilution method
Method in brief: (§2)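 CLSI broth microdilution. Overnight cultures were adjusted in saline to 0.5 McFarland, diluted 1:50 in Mueller-Hinton broth (MHB), and inoculated at about 5 × 10^5 CFU/mL. Agents were 2-fold serially diluted in MHB, mixed 1:1 with inoculum, and held at 37 °C for 18 h. MIC was the lowest concentration with no visible turbidity, confirmed at 590 nm.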

Acinetobacter baumannii = assay: Antibacterial activity against Acinetobacter baumannii ATCC 17978 assessed as reduction in bacterial growth after 18 hrs by microbroth dilution method; method in brief: as §1
[1] = system: Staphylococcus epidermidis; assay: Antibacterial activity against methicillin-resistant Staphylococcus epidermidis 61589 assessed as reduction in bacterial growth after 18 hrs by microbroth dilution method
Method in brief: (§3)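 Broth microdilution per CLSI in Mueller-Hinton broth (MHB). Overnight cultures were adjusted to 0.5 McFarland in saline, diluted 1:50 in MHB, and added at about 5 × 10^5 CFU/mL final to equal volumes of 2-fold serial dilutions of agent. Incubation was 18 h at 37 °C. MIC was the lowest concentration with no visible turbidity, confirmed by absorbance at 590 nm.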

Staphylococcus aureus [2] = assay: Antibacterial activity against methicillin-resistant Staphylococcus aureus ATCC 33592 assessed as reduction in bacterial growth after 18 hrs by microbroth dilution method; method in brief: as §3
Enterococcus faecium = assay: Antibacterial activity against Enterococcus faecium ATCC 27270 assessed as reduction in bacterial growth after 18 hrs by microbroth dilution method; method in brief: as §1
Enterococcus faecalis = assay: Antibacterial activity against Enterococcus faecalis ATCC 29212 assessed as reduction in bacterial growth after 18 hrs by microbroth dilution method; method in brief: as §1
Staphylococcus aureus [3] = assay: Antibacterial activity against Staphylococcus aureus ATCC 29213 assessed as reduction in bacterial growth after 18 hrs by microbroth dilution method; method in brief: as §2

Compound `O=C(Nc1ccc([N+](=O)[O-])cc1Cl)c1cc(Cl)ccc1O` [NICLOSAMIDE] has an MIC (Escherichia coli) greater than 128 µg/mL, an MIC (Pseudomonas aeruginosa) greater than 128 µg/mL and an MIC (Acinetobacter baumannii) greater than 128 µg/mL. The MIC [1] was 1 µg/mL (≈ 3.06 µM), the MIC (Staphylococcus aureus [2]) was 0.25 µg/mL (≈ 0.764 µM) and the MIC (Enterococcus faecium) was 2 µg/mL (≈ 6.11 µM). It also gave an MIC (Enterococcus faecalis) of 2 µg/mL (≈ 6.11 µM) and an MIC (Staphylococcus aureus [3]) of 1 µg/mL (≈ 3.06 µM).
Work on `NC[C@H]1O[C@H](O[C@H]2[C@H](O)[C@@H](O[C@H]3O[C@H](CO)[C@@H](O)[C@H](N)[C@H]3O)[C@H](N)C[C@@H]2N)[C@H](N)C[C@@H]1O` [TOBRAMYCIN] yielded an MIC (Escherichia coli) of 2 µg/mL (≈ 4.28 µM), an MIC (Pseudomonas aeruginosa) of 0.5 µg/mL (≈ 1.07 µM) and an MIC (Acinetobacter baumannii) of 0.5 µg/mL (≈ 1.07 µM). It also gave an MIC [1] of 8 µg/mL (≈ 17.1 µM), an MIC (Staphylococcus aureus [2]) of 2 µg/mL (≈ 4.28 µM) and an MIC (Enterococcus faecium) of 16 µg/mL (≈ 34.2 µM). For the same compound, the MIC (Enterococcus faecalis) was 8 µg/mL (≈ 17.1 µM) and the MIC (Staphylococcus aureus [3]) was 0.5 µg/mL (≈ 1.07 µM).
